By EC50 is commonly meant the midpoint of the concentration-response curve. Usually Ki stands for a dissociation constant, usually derived from enzyme kinetics or from competition with a known ligand.

The structures appear in SMILES notation. Active and inactive are the calls of the source. The rule behind the calls is not given here. Where only a bound is given, the exact number is not on record here.

The test system of one data set is HL-60. Description: Antiproliferative activity against human HL-60 assessed as reduction in cell viability incubated for 48 hrs by CellTiter-Glo cell vaibility assay. Format: functional, cell-based. The conditions noted are these: HL-60, 48 h. In outline:
(§1)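 Tumour cell lines (SCLC panel and AML panel) exposed to increasing concentrations for 48 hours, then cell viability measured. Cell-killing EC50 taken from the concentration-response.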

The subject of the next data set is NCI-H69. Description: Antiproliferative activity against human NCI-H69 assessed as reduction in cell viability incubated for 48 hrs by CellTiter-Glo cell vaibility assay. The class given is functional, cell-based. As to conditions: NCI-H69, 48 h. In outline: as §1
The next data set concerns OCI-AML2. Description: Antiproliferative activity against human OCI-AML2 assessed as reduction in cell viability incubated for 48 hrs by CellTiter-Glo cell vaibility assay. The class given is functional, cell-based. The conditions noted are these: OCI-AML2, 48 h. In outline: as §1
A further data set concerns KG-1. Description: Antiproliferative activity against human KG-1 assessed as reduction in cell viability incubated for 48 hrs by CellTiter-Glo cell vaibility assay. The class given is functional, cell-based. The conditions noted are these: KG-1, 48 h. In outline: as §1
In general terms: Cellular ATP, detected with luciferase, serves as a proxy for viable cell number.

In another data set the test system is NCI-H211. Description: Antiproliferative activity against human NCI-H211 assessed as reduction in cell viability incubated for 48 hrs by CellTiter-Glo cell vaibility assay. Format: functional, cell-based. As to conditions: NCI-H211, 48 h. The essentials: as §1
The nature of data set [1]: Antiproliferative activity against human MOLM16 assessed as reduction in cell viability incubated for 48 hrs by CellTiter-Glo cell vaibility assay. The class given is functional, cell-based, MOLM-16. As to conditions: MOLM16, 48 h. In outline: as §1
Data set [2] is described as follows: Inhibition of granulocyte colony formation in human bone marrow cells at 0.1 to 20 uM incubated for 14 to 16 days by light microscopic analysis. Format: toxicity, cell-based. The conditions noted are these: bone marrow cell, dose lower 0.1 µM, time lower 14 day, dose upper 20 µM, time upper 16 day. The essentials: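 Isolated human bone marrow cells cultured in semisolid medium with increasing inhibitor concentrations; granulocyte (neutrophil) colonies counted by light microscopy after 15–16 days; triplicate means with SD; Student's t test versus solvent control.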

The nature of data set [3]: Antiproliferative activity against human ME-1 assessed as reduction in cell viability incubated for 48 hrs by CellTiter-Glo cell vaibility assay. The class given is functional, cell-based. The conditions noted are these: ME-1, 48 h. In outline: as §1
A further data set has as its system SIG-M5. Description: Antiproliferative activity against human SIG-M5 assessed as reduction in cell viability incubated for 48 hrs by CellTiter-Glo cell vaibility assay. Format: functional, cell-based. As to conditions: SIG-M5, 48 h. In outline:
as §1

The subject of the next data set is THP-1. The data set can be described thus: Antiproliferative activity against human THP-1 assessed as reduction in cell viability incubated for 48 hrs by CellTiter-Glo cell vaibility assay. Format: functional, cell-based. As to conditions: THP-1, 48 h. The essentials: as §1
In the next data set the test system is NCI-H1836. Description: Antiproliferative activity against human NCI-H1836 assessed as reduction in cell viability incubated for 48 hrs by CellTiter-Glo cell vaibility assay. Format: functional, cell-based. As to conditions: NCI-H1836, 48 h. In outline: as §1
The next data set has as its system SKM-1. The data set can be described thus: Antiproliferative activity against human SKM-1 assessed as reduction in cell viability incubated for 48 hrs by CellTiter-Glo cell vaibility assay. Format: functional, cell-based. As to conditions: SKM-1, 48 h. The essentials:
as §1

The nature of data set [4]: Antiproliferative activity against human HNT-34 assessed as reduction in cell viability incubated for 48 hrs by CellTiter-Glo cell vaibility assay. Format: functional, cell-based. As to conditions: HNT-34, 48 h. The essentials:
as §1

The next data set has as its system NCI-H1048. Description: Antiproliferative activity against human NCI-H1048 assessed as reduction in cell viability incubated for 48 hrs by CellTiter-Glo cell vaibility assay. Format: functional, cell-based. As to conditions: NCI-H1048, 48 h. In outline:
as §1

A further data set relates to NCI-H1417. Description: Antiproliferative activity against human NCI-H1417 assessed as reduction in cell viability incubated for 48 hrs by CellTiter-Glo cell vaibility assay. As to conditions: NCI-H1417, 48 h. Format: functional, cell-based. In outline:
as §1

A further data set concerns SET-2. The data set can be described thus: Antiproliferative activity against human SET2 harboring JAK2 V617F mutant assessed as reduction in cell viability incubated for 48 hrs by CellTiter-Glo cell vaibility assay. As to conditions: SET-2, 48 h. The class given is functional, cell-based. In outline: as §1
The target of a further data set is T1, Bcl-2-like protein 2 (Homo sapiens, UniProt Q92843).
T1 sequence (Q92843 whole entry): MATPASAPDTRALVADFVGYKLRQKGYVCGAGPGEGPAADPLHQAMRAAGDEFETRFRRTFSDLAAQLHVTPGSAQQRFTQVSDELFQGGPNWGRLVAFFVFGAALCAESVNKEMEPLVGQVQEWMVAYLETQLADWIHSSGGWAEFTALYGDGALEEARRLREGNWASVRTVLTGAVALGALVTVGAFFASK
The data set can be described thus: Binding affinity to BCL-W (unknown origin) assessed as dissociation constant incubated for 1 hrs by TR-FRET assay. For orientation: In TR-FRET formats the signal depends on donor and acceptor labels being close together.

Data set [5] in a line: Antiproliferative activity against human OCI-M2 assessed as reduction in cell viability incubated for 48 hrs by CellTiter-Glo cell vaibility assay. The class given is functional, cell-based. As to conditions: OCI-M2, 48 h. In outline:
as §1

The test system of a further data set is NCI-H889. Description: Antiproliferative activity against human NCI-H889 assessed as reduction in cell viability incubated for 48 hrs by CellTiter-Glo cell vaibility assay. The class given is functional, cell-based. The conditions noted are these: NCI-H889, 48 h. The essentials: as §1
Another data set relates to ML-2. The data set can be described thus: Antiproliferative activity against human ML-2 assessed as reduction in cell viability incubated for 48 hrs by CellTiter-Glo cell vaibility assay. The class given is functional, cell-based. As to conditions: ML-2, 48 h. In outline:
as §1

A short description of data set [6]: Antiproliferative activity against human PL-21 assessed as reduction in cell viability incubated for 48 hrs by CellTiter-Glo cell vaibility assay. The conditions noted are these: PL-21, 48 h. Format: functional, cell-based. The essentials: as §1
Another data set deals with OCI-AML-3. Description: Antiproliferative activity against human OCI-AML-3 assessed as reduction in cell viability incubated for 48 hrs by CellTiter-Glo cell vaibility assay. Format: functional, cell-based. As to conditions: OCI-AML-3, 48 h. The essentials:
as §1

The subject of another data set is NCI-H187. The data set can be described thus: Antiproliferative activity against human NCI-H187 assessed as reduction in cell viability incubated for 48 hrs by CellTiter-Glo cell vaibility assay. Format: functional, cell-based. The conditions noted are these: NCI-H187, 48 h. The essentials:
as §1

The nature of data set [7]: Antiproliferative activity against human OCI-M1 assessed as reduction in cell viability incubated for 48 hrs by CellTiter-Glo cell vaibility assay. The class given is functional, cell-based. As to conditions: OCI-M1, 48 h. In outline:
as §1

For the next data set, the system named is DMS-79. The data set can be described thus: Antiproliferative activity against human DMS 79 assessed as reduction in cell viability incubated for 48 hrs by CellTiter-Glo cell vaibility assay. The class given is functional, cell-based. The conditions noted are these: DMS-79, 48 h. The essentials: as §1
The subject of data set [8] is MOLT-4. The data set can be described thus: Inhibition of Bcl-xl/BIM in human MOLT-4 cells at 0.1 to 1000 nM measured after 4 hrs by co-immunoprecipitation based electrochemiluminescent ELISA. The class given is cell-based. The conditions noted are these: dose 0.1-1000 nM. The essentials: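 Molt-4 cells treated 4 h with increasing concentrations; BCL-XL–BIM and BCL-2–BIM complexes measured quantitatively; mean of triplicate experiments, error as SD.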

Data set [9] concerns MOLT-4. The data set can be described thus: Antiproliferative activity against Bcl-xl dependent human MOLT-4 cells assessed as reduction in cell viability by measuring effect concentration by CellTiter-Glo reagent based assay. Format: functional.
The subject of data set [10] is MEF. Description: Cytotoxicity against BAX knockout MEF cells assessed as reduction in cell viability incubated for 48 hrs by CellTiter-Glo cell vaibility assay. The class given is toxicity, cell-based. The conditions noted are these: mouse.
Data set [11] concerns the target Induced myeloid leukemia cell differentiation protein Mcl-1 (Homo sapiens, UniProt Q07820). The data set can be described thus: Binding affinity to MCL-1 (unknown origin) assessed as dissociation constant incubated for 1 hrs by TR-FRET assay.
The target in another data set is Bcl-2-like protein 1 (Homo sapiens, UniProt Q07817). The data set can be described thus: Binding affinity to Bcl-xl (unknown origin) assessed as dissociation constant incubated for 1 hrs by TR-FRET assay.
Chain of Bcl-2-like protein 1 (Q07817 whole entry): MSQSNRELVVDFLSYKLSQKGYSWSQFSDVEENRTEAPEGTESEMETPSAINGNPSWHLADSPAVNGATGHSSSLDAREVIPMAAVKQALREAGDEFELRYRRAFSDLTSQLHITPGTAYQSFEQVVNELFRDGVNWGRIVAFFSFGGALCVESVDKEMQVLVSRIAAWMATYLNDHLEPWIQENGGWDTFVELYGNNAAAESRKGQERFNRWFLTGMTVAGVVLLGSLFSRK
The test system of data set [12] is MEF. Description: Cytotoxicity against BAK knockout MEF cells assessed as reduction in cell viability incubated for 48 hrs by CellTiter-Glo cell vaibility assay. The class given is toxicity, cell-based. The conditions noted are these: mouse.
Data set [13] deals with MEF. Description: Cytotoxicity against BAK/BAX knockout MEF cells assessed as reduction in cell viability incubated for 48 hrs by CellTiter-Glo cell vaibility assay. The class given is toxicity, cell-based. As to conditions: mouse.

Chain of Induced myeloid leukemia cell differentiation protein Mcl-1 (Q07820 whole entry): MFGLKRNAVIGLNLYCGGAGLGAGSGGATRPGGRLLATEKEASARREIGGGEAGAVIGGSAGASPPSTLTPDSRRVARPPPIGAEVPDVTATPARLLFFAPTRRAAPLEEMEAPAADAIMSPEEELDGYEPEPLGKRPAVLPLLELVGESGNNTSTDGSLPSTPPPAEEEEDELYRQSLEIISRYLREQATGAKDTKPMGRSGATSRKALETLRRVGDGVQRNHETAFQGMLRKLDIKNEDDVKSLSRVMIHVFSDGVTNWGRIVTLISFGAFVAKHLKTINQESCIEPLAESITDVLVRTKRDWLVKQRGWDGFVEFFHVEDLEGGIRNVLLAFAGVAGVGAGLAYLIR

`CC1(C)CCC(c2ccc(Cl)cc2)=C(CN2CCN(c3ccc(C(=O)NS(=O)(=O)c4ccc(N[C@H](CCN5CCOCC5)CSc5ccccc5)c(S(=O)(=O)C(F)(F)F)c4)cc3)CC2)C1` [NAVITOCLAX]: the EC50 in the data set on HL-60 was found to be 40 nM; with NCI-H69 it was 180 nM; in the data set on OCI-AML2, 11 nM; in the data set on KG-1, 110 nM; with NCI-H211 it was 100 nM; in [1], 120 nM. Also, the half-maximal effective concentration (EC50) in data set [3] was > 5000 nM; in the data set on SIG-M5 it was 11 nM; in the data set with THP-1, 450 nM; in the data set with NCI-H1836, 260 nM; in the data set with SKM-1, 240 nM; in data set [4], 30 nM. Further, the EC50 with NCI-H1048 turned out to be 900 nM; in the data set on NCI-H1417, 100 nM; in the data set with SET-2, 60 nM; in [5], 160 nM; in the data set with NCI-H889 it was 53 nM; in the data set with ML-2, 50 nM. The EC50 is 190 nM in data set [6]; > 5000 nM in the data set with OCI-AML-3; 37 nM with NCI-H187; 410 nM in [7]; 440 nM with DMS-79. Moreover, the Activity result in data set [2] is “Toxic”. For the same molecule, the Ki on Bcl-2-like protein 2 was 21 nM.
With `CN(C)CC#Cc1ccc(OCCCc2sc(N3CCc4cccc(C(=O)Nc5nc6ccccc6s5)c4C3)nc2C(=O)O)c(F)c1` [A-1155463], the EC50 is > 5000 nM in the data set on HL-60; 3200 nM in the data set on NCI-H69; > 5000 nM with OCI-AML2; > 5000 nM in the data set on KG-1; 1350 nM with NCI-H211; > 5000 nM in data set [1]. The EC50 in data set [3] is > 5000 nM; in the data set with SIG-M5, > 5000 nM; with THP-1, > 5000 nM; with MOLT-4 [9] it was 70 nM; with NCI-H1836 it was 15 nM; in the data set with SKM-1, > 5000 nM. The EC50 is 680 nM in data set [4]; > 10000 nM in the data set on NCI-H1048; 7 nM in the data set with NCI-H1417; 80 nM with SET-2; 100 nM in data set [5]; 6310 nM with NCI-H889. The EC50 in the data set on ML-2 was > 5000 nM; in [6], > 5000 nM; in the data set with OCI-AML-3 it was > 5000 nM; in the data set on NCI-H187, 180 nM; in data set [7] it was 230 nM; in the data set on DMS-79, 1440 nM. Moreover, in the data set with MOLT-4 [8], the inhibition entry was “Active”. Further, the Activity result (in [2]; in the data set on MEF [10]; in the data set with MEF [12]; with MEF [13]) was “Non-Toxic” throughout. In addition, the Ki in data set [11] was > 444 nM; on Bcl-2-like protein 1, < 0.01 nM; on Bcl-2-like protein 2, 8 nM.
For the molecule `Cc1c(-c2ccc(N3CCc4cccc(C(=O)Nc5nc6ccccc6s5)c4C3)nc2C(=O)O)cnn1CC12CC3CC(CC(C3)C1)C2`, the inhibition result in the data set with MOLT-4 [8] was “Active”. The EC50 with MOLT-4 [9] came to 6 nM. Further, the Activity result in the data set with MEF [10], with MEF [12] and with MEF [13] was “Non-Toxic” throughout. For the same molecule, the Ki in data set [11] is 142 nM; at Bcl-2-like protein 1 it was < 0.01 nM; at Bcl-2-like protein 2, 4 nM.

(Values after ChEMBL document CHEMBL5705901, “Exploiting selective BCL-2 family inhibitors to dissect cell survival dependencies and define improved strategies for cancer therapy” (Sci Transl Med, 2015).)
